We go through 1 molecule from ChEMBL document CHEMBL1124158, “Importance of the N-terminal domain of the type II angiotensin antagonist sarmesin for receptor blockade” (J Med Chem, 1988).

For experiment [1], the species on record is Rattus norvegicus. Put plainly: Agonistic activity determined by matching the response with an equivalent response to ANG II (human)-evaluated in rat uterus bioassay. Type of experiment: functional. Summed up:
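Uterine horns (defatted) from diethylstilbestrol-primed virgin Sprague-Dawley rats (150-250 g), halved, held under 1 g tension in a 3-mL bath: 150 mM NaCl, 5.6 mM KCl, 0.18 mM NaHCO₃, 1.4 mM glucose, pH 7.0, oxygen-gassed. Isotonic contractions recorded. Agonist activity expressed relative to an equivalent contraction produced by human ANG II.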

The species named for experiment [2] is Rattus norvegicus. Put plainly: Negative logarithm of the concentration of compound required to reduce the response of EC50 dose of ANG II to the response to half the EC50 dose. Type of experiment: functional, organism-based. Particulars: read-out: pA2 (converted). The essentials:
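Rat isolated uterus: defatted horns from diethylstilbestrol-primed virgin Sprague-Dawley rats (150-250 g), halved, 1 g tension, 3-mL bath of 150 mM NaCl, 5.6 mM KCl, 0.18 mM NaHCO₃, 1.4 mM glucose, pH 7.0, oxygenated. Isotonic contractions to human ANG II. pA2 = −log antagonist concentration lowering the EC50-dose response to that of half the EC50 dose.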

For the molecule `CC[C@H](C)[C@H](NC(=O)[C@@H]1CCCN1C(=O)[C@H](Cc1c[nH]cn1)NC(=O)[C@@H](NC(=O)[C@H](Cc1ccc(O)cc1)NC(=O)[C@@H](NC(=O)[C@H](CCCN=C(N)N)NC(=O)CNC)C(C)C)[C@@H](C)CC)C(=O)O`, the Activity in the experiment listed under Rattus norvegicus [1] is less than 0.01%. Besides, the Kb in the experiment filed under Rattus norvegicus [2] was 7.94 nM.
